Experimental data gathered from unrelated publications.
Protocols differ between the studies behind these lines.
Target: Serine/threonine-protein kinase 3 (STK3, Homo sapiens, UniProt Q13188)
One construct used (Q13188 1-491): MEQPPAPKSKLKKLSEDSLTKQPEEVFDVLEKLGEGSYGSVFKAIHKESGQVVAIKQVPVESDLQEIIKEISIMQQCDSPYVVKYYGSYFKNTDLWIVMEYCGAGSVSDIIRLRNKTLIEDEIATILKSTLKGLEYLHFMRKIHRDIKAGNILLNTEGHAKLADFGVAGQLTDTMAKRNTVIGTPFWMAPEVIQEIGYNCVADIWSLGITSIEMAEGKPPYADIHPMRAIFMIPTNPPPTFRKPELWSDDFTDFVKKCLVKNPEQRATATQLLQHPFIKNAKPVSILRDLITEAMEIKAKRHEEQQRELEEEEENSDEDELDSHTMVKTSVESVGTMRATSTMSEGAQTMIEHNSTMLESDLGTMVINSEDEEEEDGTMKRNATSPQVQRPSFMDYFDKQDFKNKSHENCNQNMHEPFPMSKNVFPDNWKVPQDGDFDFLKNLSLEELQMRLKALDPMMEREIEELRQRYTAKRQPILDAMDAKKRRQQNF

| SMILES | read-out | mode | technique | cell line | tested at | measurement | value |
| --- | --- | --- | --- | --- | --- | --- | --- |
| CC1(C)NC(=O)c2[nH]c3c(Cl)c(Cl)ccc3c2C1C#N (centres unmarked) | thermal stability |  | DSF |  | 10 µM | ΔTm | 0.2 °C |
| CN(C)C(=O)Cn1cc(-c2nc(C3(c4ccc(-c5cnc(N)nc5)cc4)CC3)no2)cn1 | cell-free assay |  | competition with immobilised ligand |  | 1 µM | remaining binding | 100% |
| CCN(CC)c1ccc(C2=NNC(=O)CC2C)cc1[N+](=O)[O-] (centres unmarked) | enzyme activity | inhibitor |  |  | 10 µM | remaining activity | 87% |
| O=C(O)[C@@H]1[C@@H](Cn2nnc3ccccc3c2=O)CC[C@H]1C(=O)c1ccc(OCCC2CCOCC2)cc1 | cell-free assay |  | competition with immobilised ligand |  | 1 µM | remaining binding | 100% |
| N#CC1c2c([nH]c3c(Cl)c(Cl)ccc23)C(=O)NC12CCCCC2 (racemic) | thermal stability |  | DSF |  | 10 µM | ΔTm | 0.6 °C |
| CNC(=O)c1cc(Oc2ccc(NC(=O)Nc3ccc(Cl)c(C(F)(F)F)c3)cc2)ccn1 | cell-free assay | inhibitor |  |  | 0.3 µM | inhibition | 7% |
| CN(C)S(=O)(=O)c1ccc2c(c1)/C(=C/c1cc3c([nH]1)CCCC3)C(=O)N2 | cell-free assay |  |  |  | 0.5 µM | remaining signal | 24.3% |
| CC(C)(C)c1nc2c(s1)c1nc(N)ncc1c1ccc(NS(=O)(=O)c3c(F)cccc3F)c(F)c12 | enzyme activity | inhibitor | radiometric |  | 1 µM | remaining activity | 89% |
| O=C(N[C@H]1CCCCC/C=C\C2C[C@@]2(C(=O)O)NC(=O)[C@@H]2C[C@@H](Oc3ccncc3)CN2C1=O)OC1CCCC1 (some centres unmarked) | binding |  | competition with immobilised ligand |  | 1 µM | remaining binding | 76% |
| Cn1c(=O)n(-c2ccc(C(C)(C)C#N)cc2)c2c3cc(-c4cnc5ccccc5c4)ccc3ncc21 | enzyme activity | inhibitor |  |  | 10 µM | remaining activity | 89% |
| CNCc1ccc(-c2cc(-c3nc(-c4ccc(S(=O)(=O)C(C)C)cc4)cnc3N)on2)cc1 | enzyme activity | inhibitor |  |  | 0.4 µM | inhibition | 18% |
| CC(=O)C1=C(C)N(c2cccc(C(F)(F)F)c2)C(=O)N[C@@H]1c1ccc(C#N)nc1 | cell-free assay |  | competition with immobilised ligand |  | 1 µM | remaining binding | 93.1% |
| CCN1CCC2(CC1)NC(=O)c1c(c3ccc(Cl)c(Cl)c3n1C)C2C#N (racemic) | thermal stability |  | DSF |  | 10 µM | ΔTm | -0.1 °C |
| COc1cc(/C=C/C(=O)CC(=O)/C=C/c2ccc(O)c(OC)c2)ccc1O | enzyme activity | inhibitor |  |  | 1 µM | activity vs control | 42% |
| FC(F)(F)Oc1cccc(-c2cnc3ccc(-c4ccncc4)nn23)c1 | enzyme activity | inhibitor | radiometric |  | 5 µM | activity vs control | 71% |
| CN1CCN(c2cnc3c(C4CCN(C(=O)c5ccc(OC(F)(F)F)cc5N)CC4)ncnc3c2)CC1 | cell-free assay |  | competition with immobilised ligand |  | 1 µM | remaining binding | 82% |
| Cn1c2c(c3ccc(Cl)c(Cl)c31)C(C#N)C1(CCNCC1)NC2=O (racemic) | thermal stability |  | DSF |  | 10 µM | ΔTm | 0.3 °C |
| Oc1cccc(-c2nc(N3CCOCC3)c3oc4ncccc4c3n2)c1 | enzyme activity | inhibitor |  |  | 10 µM | remaining activity | 115% |
| CN1CC(Oc2cnc(C#N)cc2-c2ccn3nc(NC(=O)C4CC4)cc3c2)C1 | enzyme activity | inhibitor |  |  | 1 µM | inhibition | 4% |

| SMILES | read-out | mode | technique | cell line | tested at | measurement | value |
| --- | --- | --- | --- | --- | --- | --- | --- |
| CCCS(=O)(=O)Nc1ccc(F)c(C(=O)c2c[nH]c3ncc(-c4ccc(Cl)cc4)cc23)c1F | enzyme activity | inhibitor |  |  | 1 µM | inhibition | < 10% |
| COc1cc(Nc2cnc(C#N)c(O[C@H](C)CN(C)C)n2)ncc1-c1cnn(C)c1 | enzyme activity | inhibitor | radiometric |  | 10 µM | remaining activity | 30% |
| Cc1ccc(C(=O)Nc2ccc(CN3CCN(C)CC3)c(C(F)(F)F)c2)cc1C#Cc1cnc2cccnn12 | enzyme activity | inhibitor |  |  | 23.5 nM | remaining activity | 97% |
| C[C@H](c1cccc(C#N)c1)n1cc(Cl)cc(C(N)=O)c1=N | cell-free assay |  | competition with immobilised ligand |  | 1 µM | remaining binding | 84% |
| CCN(CC)CCNC(=O)c1c(C)[nH]c(/C=C2\C(=O)Nc3ccc(F)cc32)c1C | cell-free assay |  |  |  | 0.5 µM | remaining signal | 24.8% |
| Cc1cc(-n2nc(Cc3cc(F)cc(C(F)(F)F)c3)nc2C)ccc1C(N)=O | cell-free assay |  | competition with immobilised ligand |  | 1 µM | remaining binding | 100% |
| Cc1ccc(C(=O)NCc2ccsc2)cc1C#Cc1cn(C(C)C)c2ncnc(N)c12 | enzyme activity | inhibitor |  |  | 1 µM | activity vs control | 78% |
| N#CCCc1ccc2c(c1)-c1[nH]c3ccc([N+](=O)[O-])cc3c1CC(=O)N2 | cell-free assay |  |  |  | 0.5 µM | remaining signal | 40.9% |
| Cn1c2c(Cl)c(Cl)ccc2c2cc[nH]c(=O)c21 | thermal stability |  | DSF |  | 10 µM | ΔTm | 1.9 °C |
| COc1cc(Cl)c(C(=O)N[C@@H](CN[C@H]2CC[C@@H](N)CC2)Cc2ccc(C#N)cc2)cc1-c1ccc(CN[C@H](C)c2ccc(C)cc2)o1 | enzyme activity | inhibitor |  |  | 1 µM | remaining activity | 97% |
| Cn1c2c(c3ccc(Cl)c(Cl)c31)C(C#N)C1(CCOCC1)NC2=O (centres unmarked) | thermal stability |  | DSF |  | 10 µM | ΔTm | -0.1 °C |
| Cc1ccc(Nc2nccc(N(C)c3ccc4c(C)n(C)nc4c3)n2)cc1S(N)(=O)=O | cell-free assay | inhibitor |  |  | 10 µM | inhibition | 4% |
| Nc1nc(Nc2ccccc2)sc1C(=O)c1c(F)cccc1F | enzyme activity | inhibitor |  |  | 10 µM | remaining activity | 40% |
| COc1cc2ncnc(Nc3ccc(Oc4ccccc4)c(C)c3C)c2cc1OC | enzyme activity | inhibitor |  |  | 1 µM | inhibition | 1% |
| CCOC(=O)c1cc2cc(-c3cc(C(=O)NCc4ccc(C(=O)O)cc4)nn3C)ccc2[nH]1 | cell-free assay |  | competition with immobilised ligand |  | 0.1 µM | remaining binding | 96% |
| CCN1CCN(Cc2ccc(NC(=O)c3ccc(C)c(Oc4ccnc5[nH]ccc45)c3)cc2C(F)(F)F)CC1 | target engagement in cells | inhibitor | chemoproteomics | Huh-7 | 10 µM | inhibition | -56.5% |
| CC(C)(C)C(=O)c1sc(NC2CCCCC2)nc1N | enzyme activity | inhibitor |  |  | 10 µM | remaining activity | 104% |
| O=C(Nc1cnn(-c2csc(C(=O)NC3COC3)c2)c1)Nc1ccccc1Cl | enzyme activity | inhibitor |  |  | 5 µM | remaining activity | 120% |
| COc1cc2c(N3CCN(C(=O)Nc4ccc(OC(C)C)cc4)CC3)ncnc2cc1OCCCN1CCCCC1 | cell-free assay |  |  |  | 0.5 µM | remaining signal | 94.7% |
